In ChEMBL document CHEMBL1156237, “Antiviral activity of benzimidazole derivatives. II. Antiviral activity of 2-phenylbenzimidazole derivatives” (Bioorg Med Chem, 2010):
pEC50: −log10 of the molar value. Activity calls are given as the source filed them. No rule for the calls is given here.

System: Bovine viral diarrhea virus 1
Test: Antiviral activity against Bovine viral diarrhea virus NADL infected in MDBK cells assessed as protection from virus-induced cytopathogenicity after 3 to 4 days by MTT method
Type: functional, organism-based, Bovine viral diarrhea virus 1-NADL
Conditions: Bovine viral diarrhea virus isolates and strains, MDBK
How it was run: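 Cytopathogenicity protection assay. MDBK cells at 3 × 10^4/well, grown overnight to confluence. Infected with BVDV NADL at m.o.i. 0.01 in MEM-E with 0.5% inactivated FBS, 1 mM Na pyruvate and 1% kanamycin. Serial compound dilutions added after 1 h. After 3–4 days at 37 °C, viability read by MTT; EC50 is the concentration giving 50% protection.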

Compound | pEC50
COc1ccc(-c2nc3cc(Cl)c(Cl)cc3[nH]2)cc1 | < 5.60
COc1ccc(-c2nc3cc(C(F)(F)F)ccc3[nH]2)c(N)c1 | < 5.40
Cn1c(-c2ccc([N+](=O)[O-])cc2)nc2cc(C(F)(F)F)ccc21 | < 4.00
O=[N+]([O-])c1ccc(-c2nc3cc(C(F)(F)F)ccc3n2C2CCCCC2)cc1 | 4.22
COc1ccc(-c2nc3cc(C(C)=O)ccc3[nH]2)c(OC)c1 | 4.38

System: Yellow fever virus
Test: Antiviral activity against Yellow fever virus 17D infected in BHK cells assessed as protection from virus-induced cytopathogenicity after 3 to 4 days by MTT method
Type: functional, organism-based
Conditions: not given

Compound | pEC50
COc1ccc(-c2nc3cc(Cl)c(Cl)cc3[nH]2)cc1 | < 4.74
COc1ccc(-c2nc3cc(C(F)(F)F)ccc3[nH]2)c(N)c1 | 4.70
Cn1c(-c2ccc([N+](=O)[O-])cc2)nc2cc(C(F)(F)F)ccc21 | < 4.00
O=[N+]([O-])c1ccc(-c2nc3cc(C(F)(F)F)ccc3n2C2CCCCC2)cc1 | < 4.00
COc1ccc(-c2nc3cc(C(C)=O)ccc3[nH]2)c(OC)c1 | < 4.00

System: Human alphaherpesvirus 1
Test: Antiviral activity against HSV1 KOS infected in african green monkey Vero cells after 3 days by plaque reduction assay
Type: functional, organism-based
Conditions: Human alphaherpesvirus 1, KOS, 72 h
How it was run: (§1)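 Plaque reduction assay. Vero 76 cells at 2 × 10^5/well, grown overnight to confluence in D-MEM with 10% FBS. Infected 2 h with 50–100 PFU/well, unadsorbed virus removed. Overlay of D-MEM with 1% inactivated FBS and 0.75% methylcellulose, with or without serial compound dilutions. Incubated at 37 °C for 3 days (HSV-1 KOS, CVB-2 Ohio-1) or 5 days (RSV A2). Fixed and stained with crystal violet in 50% ethanol; plaques counted; EC50 by linear regression.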

Compound | pEC50
COc1ccc(-c2nc3cc(Cl)c(Cl)cc3[nH]2)cc1 | 4.70
COc1ccc(-c2nc3cc(C(F)(F)F)ccc3[nH]2)c(N)c1 | < 4.30
Cn1c(-c2ccc([N+](=O)[O-])cc2)nc2cc(C(F)(F)F)ccc21 | < 4.00
O=[N+]([O-])c1ccc(-c2nc3cc(C(F)(F)F)ccc3n2C2CCCCC2)cc1 | < 4.00
COc1ccc(-c2nc3cc(C(C)=O)ccc3[nH]2)c(OC)c1 | < 4.00

System: Respiratory syncytial virus
Test: Antiviral activity against RSV A2 infected in african green monkey Vero cells after 5 days by plaque reduction assay
Type: functional, organism-based
Conditions: human respiratory syncytial virus, A2, Vero, 120 h
How it was run: as §1

Compound | pEC50
COc1ccc(-c2nc3cc(Cl)c(Cl)cc3[nH]2)cc1 | < 4.52
COc1ccc(-c2nc3cc(C(F)(F)F)ccc3[nH]2)c(N)c1 | < 4.30
Cn1c(-c2ccc([N+](=O)[O-])cc2)nc2cc(C(F)(F)F)ccc21 | < 4.00
O=[N+]([O-])c1ccc(-c2nc3cc(C(F)(F)F)ccc3n2C2CCCCC2)cc1 | < 4.00
COc1ccc(-c2nc3cc(C(C)=O)ccc3[nH]2)c(OC)c1 | < 4.00

System: Vaccinia virus
Test: Antiviral activity against Vaccinia virus Elstree-Lister infected in african green monkey Vero cells after 3 days by plaque reduction assay
Type: functional, organism-based
Conditions: Orthopoxvirus vaccinia, 72 h

Compound | pEC50
COc1ccc(-c2nc3cc(Cl)c(Cl)cc3[nH]2)cc1 | < 4.52
COc1ccc(-c2nc3cc(C(F)(F)F)ccc3[nH]2)c(N)c1 | < 4.30
Cn1c(-c2ccc([N+](=O)[O-])cc2)nc2cc(C(F)(F)F)ccc21 | < 4.00
O=[N+]([O-])c1ccc(-c2nc3cc(C(F)(F)F)ccc3n2C2CCCCC2)cc1 | 4.06
COc1ccc(-c2nc3cc(C(C)=O)ccc3[nH]2)c(OC)c1 | < 4.00

System: Human immunodeficiency virus 1
Test: Antiviral activity against HIV1 3B infected in human MT4 cells assessed as protection from virus-induced cytopathogenicity after 4 days by MTT method
Type: functional, organism-based
Conditions: not given
How it was run: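 MT-4 cells, 1 × 10^4/well in RPMI with or without serial compound dilutions, infected with HIV-1 IIIB, 100 CCID50 (m.o.i. 0.01). Protection from virus-induced cytopathogenicity read by MTT.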

Compound | Activity
COc1ccc(-c2nc3cc(Cl)c(Cl)cc3[nH]2)cc1 | inactive
COc1ccc(-c2nc3cc(C(F)(F)F)ccc3[nH]2)c(N)c1 | inactive
Cn1c(-c2ccc([N+](=O)[O-])cc2)nc2cc(C(F)(F)F)ccc21 | inactive
O=[N+]([O-])c1ccc(-c2nc3cc(C(F)(F)F)ccc3n2C2CCCCC2)cc1 | inactive
COc1ccc(-c2nc3cc(C(C)=O)ccc3[nH]2)c(OC)c1 | inactive

System: Poliovirus 1
Test: Antiviral activity against Polio virus type1 Sabin strain Chat infected in african green monkey Vero cells after 2 days by plaque reduction assay
Type: functional, organism-based, Human poliovirus 1 strain Sabin
Conditions: Enterovirus C, 48 h

Compound | pEC50
COc1ccc(-c2nc3cc(Cl)c(Cl)cc3[nH]2)cc1 | < 4.52
COc1ccc(-c2nc3cc(C(F)(F)F)ccc3[nH]2)c(N)c1 | 4.74
Cn1c(-c2ccc([N+](=O)[O-])cc2)nc2cc(C(F)(F)F)ccc21 | < 4.00
O=[N+]([O-])c1ccc(-c2nc3cc(C(F)(F)F)ccc3n2C2CCCCC2)cc1 | < 4.00
COc1ccc(-c2nc3cc(C(C)=O)ccc3[nH]2)c(OC)c1 | < 4.00

System: not listed separately
Test: Cytotoxicity against BHK cells after 48 to 96 hrs by MTT assay
Type: cell-based, Mesocricetus auratus
Conditions: hamster
How it was run: (§2)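 Cell seeding: MDBK at 6 × 10^5 cells/mL in MEM-E with 10% horse serum and 1 mM Na pyruvate; BHK at 1 × 10^6 cells/mL in MEM-E with 10% FBS. Serial compound dilutions, 37 °C, 5% CO2. Viability of mock-infected cells by MTT after 48–96 h; CC50 is the concentration reducing viability by 50%.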

Compound | CC50 [µM]
COc1ccc(-c2nc3cc(Cl)c(Cl)cc3[nH]2)cc1 | 18
COc1ccc(-c2nc3cc(C(F)(F)F)ccc3[nH]2)c(N)c1 | ≥ 100
Cn1c(-c2ccc([N+](=O)[O-])cc2)nc2cc(C(F)(F)F)ccc21 | > 100
O=[N+]([O-])c1ccc(-c2nc3cc(C(F)(F)F)ccc3n2C2CCCCC2)cc1 | > 100
COc1ccc(-c2nc3cc(C(C)=O)ccc3[nH]2)c(OC)c1 | > 100

System: not listed separately
Test: Cytotoxicity against african green monkey Vero cells
Type: cell-based
Conditions: chlorocebus sabaeus
How it was run: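 Vero 76 monolayers exposed to serial compound dilutions, run in parallel on the same 24-well plates as the plaque-reduction assays. CC50 is the concentration reducing viability of mock-infected cells by 50%.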

Compound | CC50 [µM]
COc1ccc(-c2nc3cc(Cl)c(Cl)cc3[nH]2)cc1 | 30
COc1ccc(-c2nc3cc(C(F)(F)F)ccc3[nH]2)c(N)c1 | 50
Cn1c(-c2ccc([N+](=O)[O-])cc2)nc2cc(C(F)(F)F)ccc21 | > 100
O=[N+]([O-])c1ccc(-c2nc3cc(C(F)(F)F)ccc3n2C2CCCCC2)cc1 | > 100
COc1ccc(-c2nc3cc(C(C)=O)ccc3[nH]2)c(OC)c1 | > 100

System: not listed separately
Test: Cytotoxicity against human MT4 cells after 96 hrs by MTT assay
Type: cell-based
Conditions: MT4 cells
How it was run: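 Exponentially growing MT-4 cells at 1 × 10^5 cells/mL in RPMI-1640 with 10% FCS, exposed to serial compound dilutions at 37 °C, 5% CO2. Viability by MTT after 96 h; CC50 is the concentration reducing viability of mock-infected cells by 50%.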

Compound | CC50 at 96 h [µM]
COc1ccc(-c2nc3cc(Cl)c(Cl)cc3[nH]2)cc1 | 1
COc1ccc(-c2nc3cc(C(F)(F)F)ccc3[nH]2)c(N)c1 | 5
Cn1c(-c2ccc([N+](=O)[O-])cc2)nc2cc(C(F)(F)F)ccc21 | ≥ 100
O=[N+]([O-])c1ccc(-c2nc3cc(C(F)(F)F)ccc3n2C2CCCCC2)cc1 | 49
COc1ccc(-c2nc3cc(C(C)=O)ccc3[nH]2)c(OC)c1 | > 100

System: Coxsackievirus B2
Test: Antiviral activity against Human coxsackievirus B2 Ohio-1 infected in african green monkey Vero cells after 3 days by plaque reduction assay
Type: functional, organism-based, Coxsackievirus B2 (strain Ohio-1)
Conditions: Enterovirus B, Vero, 72 h
How it was run: as §1

Compound | pEC50
COc1ccc(-c2nc3cc(Cl)c(Cl)cc3[nH]2)cc1 | 5.00
COc1ccc(-c2nc3cc(C(F)(F)F)ccc3[nH]2)c(N)c1 | 5.22
Cn1c(-c2ccc([N+](=O)[O-])cc2)nc2cc(C(F)(F)F)ccc21 | < 4.00
O=[N+]([O-])c1ccc(-c2nc3cc(C(F)(F)F)ccc3n2C2CCCCC2)cc1 | 4.35
COc1ccc(-c2nc3cc(C(C)=O)ccc3[nH]2)c(OC)c1 | < 4.00

System: not listed separately
Test: Cytotoxicity against MDBK cells after 48 to 96 hrs by MTT assay
Type: cell-based, Bos taurus
Conditions: cattle, MDBK cells
How it was run: as §2

Compound | CC50 [µM]
COc1ccc(-c2nc3cc(Cl)c(Cl)cc3[nH]2)cc1 | 2.5
COc1ccc(-c2nc3cc(C(F)(F)F)ccc3[nH]2)c(N)c1 | 4
Cn1c(-c2ccc([N+](=O)[O-])cc2)nc2cc(C(F)(F)F)ccc21 | > 100
O=[N+]([O-])c1ccc(-c2nc3cc(C(F)(F)F)ccc3n2C2CCCCC2)cc1 | 68
COc1ccc(-c2nc3cc(C(C)=O)ccc3[nH]2)c(OC)c1 | > 100

System: Vesicular stomatitis virus
Test: Antiviral activity against VSV Indiana lab infected in african green monkey Vero cells after 2 days by plaque reduction assay
Type: functional, organism-based
Conditions: not given

Compound | Activity
COc1ccc(-c2nc3cc(Cl)c(Cl)cc3[nH]2)cc1 | inactive
COc1ccc(-c2nc3cc(C(F)(F)F)ccc3[nH]2)c(N)c1 | inactive
Cn1c(-c2ccc([N+](=O)[O-])cc2)nc2cc(C(F)(F)F)ccc21 | inactive
O=[N+]([O-])c1ccc(-c2nc3cc(C(F)(F)F)ccc3n2C2CCCCC2)cc1 | inactive
COc1ccc(-c2nc3cc(C(C)=O)ccc3[nH]2)c(OC)c1 | inactive
